Measurements collected from several papers.
Each line is one published result; the experiments were not run side by side.
Target: Phosphatidylinositol 4,5-bisphosphate 3-kinase catalytic subunit beta isoform (PIK3CB, Homo sapiens, UniProt P42338)

With c1cncc(-c2cccc(Nc3nccc(NC4CCCCC4)n3)c2)c1 the remaining binding was 100% (binding, competition with immobilised ligand; 10 µM).
The remaining binding of O=C(NCCCN1CCOCC1)c1ccc(Nc2ncc(Cl)c(-c3ccc(Cl)s3)n2)cc1 is reported as 99% (binding, competition with immobilised ligand; 1 µM).
COc1cnc(Nc2cccc(S(N)(=O)=O)c2)nc1N1CCN(c2ccccc2)CC1 gave a remaining binding of 86% (binding, competition with immobilised ligand; 1 µM).
With C[C@H]1CCN(c2nccc(-c3cnn4ncccc34)n2)C1 the remaining binding was 65% (binding; 1 µM).
For CNC(=O)[C@@H]1CC[C@@H](n2c(-c3ccc4cnccc4c3)nc3ccc(C(=O)NCc4cccc(C(N)=O)c4)cc32)C1, the remaining binding was 100% (binding, competition with immobilised ligand; 1 µM).
The remaining binding of O=C(NCc1ncc(C(F)(F)F)cc1Cl)c1ccc2c(c1)C1(CCS(=O)(=O)CC1)[C@H](C1CC1)N2S(=O)(=O)c1ccc(F)cc1 is reported as 68% (cell-free assay, competition with immobilised ligand; 1 µM).
For O=C(c1ccc(Nc2nccc(-c3cc4ccccc4s3)n2)cc1)N1CCC(N2CCCC2)CC1, the remaining binding was 86% (binding, competition with immobilised ligand; 1 µM).
F[C@@H]1CCN(c2nccc(-c3cnn4ncccc34)n2)C1 gave a remaining binding of 100% (binding; 1 µM).
Cc1cnc(Nc2ccc(C(=O)N3CCC(N4CCCC4)CC3)cc2)nc1-c1cc2ccccc2s1 gave a remaining binding of 99% (binding, competition with immobilised ligand; 1 µM).
CN(c1ccnc(CNc2nc(Nc3ccc4c(c3)CC(=O)N4)ncc2C(F)(F)F)n1)S(C)(=O)=O has a remaining binding of 100% (cell-free assay, competition with immobilised ligand; 1 µM).
O=C(NCC1CCOCC1)c1n[nH]cc1NC(=O)c1c(F)cccc1F has a remaining binding of 91% (binding, competition with immobilised ligand; 1 µM).
With CN(C)C(=O)Cn1cc(-c2nc(C3(c4ccc(-c5cnc(N)nc5)cc4)CC3)no2)cn1 the remaining binding was 96% (cell-free assay, competition with immobilised ligand; 1 µM).
The remaining binding of Nc1ncc2c(n1)-c1c([nH]c3ccc(C#CC4CC4)cc13)CCCC2 is reported as 100% (binding, competition with immobilised ligand; 1 µM).
With COc1cc(-c2cn(C3CCc4ccccc4N(CC(F)(F)F)C3=O)nn2)ccc1-n1ccc(C)n1 (centres unmarked) the remaining binding was 100% (cell-free assay, competition with immobilised ligand; 1 µM).
N[C@@H]1CCN(c2nccc(-c3cnn4ncccc34)n2)C1 gave a remaining binding of 100% (binding; 1 µM).
With FC(F)(F)Oc1cccc(-c2cnc3ccc(-c4ccncc4)nn23)c1 the remaining binding was 48% (cell-free assay, competition with immobilised ligand; 5 µM).
CC1CCCN1c1nccc(-c2cnn3ncccc23)n1 (centres unmarked) has a remaining binding of 100% (binding; 1 µM).
Nc1c(C(=O)NCc2ccc(C(=O)NCCCC3CCCCC3)cc2)cnn1-c1ccccc1 has a remaining binding of 100% (cell-free assay, competition with immobilised ligand; 0.1 µM).
For c1cnn2ncc(-c3ccnc(N4CCC45COC5)n3)c2c1, the remaining binding was 62% (binding; 1 µM).
For CCC(=N\O)/C(C)=C/c1ccc(F)cc1, the remaining binding was 99% (cell-free assay, competition with immobilised ligand; 1 µM).
